# Test results taken from paper PMC2804034 (Journal of medicinal chemistry, 2010).
# Columns and labels:
# [1] = test system: Y strain T. cruzi trypomastigotes; test: Trypanosoma cruzi assay in infected J774 macrophages; format: cell-based; details: for activity against T. cruzi: 27 days treatment; for effect against the T. cruzi parasite in cell culture: infected macrophages
# [2] = test system: Trypanosoma brucei brucei strain 221; test: Trypanosoma brucei brucei assay; format: cell-based; details: for MIC50: Trypanosoma brucei, 48 h, read-out: Tbb MIC50; for trypanocidal activity against T. brucei: up to 100 μM
# [3] = test system: J774 macrophages; test: Compound toxicity for host macrophages in the T. cruzi assay; format: cell-based; details: 5 μM
# [4] = biological target: cruzain (Trypanosoma cruzi, UniProt P25779); test: Cruzain enzymatic assay in 96-well plate format; format: biochemical; details: secondary assays performed at UCSF
# Sequence of cruzain (P25779 123-337 limits assumed): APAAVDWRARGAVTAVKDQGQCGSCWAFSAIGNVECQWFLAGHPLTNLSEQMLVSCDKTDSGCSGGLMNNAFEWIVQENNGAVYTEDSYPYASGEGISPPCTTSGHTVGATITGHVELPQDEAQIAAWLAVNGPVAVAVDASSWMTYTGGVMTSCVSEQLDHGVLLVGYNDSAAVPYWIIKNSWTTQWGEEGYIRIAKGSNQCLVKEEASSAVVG
# Summary of the method: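 Recombinant cruzain (4 nM final) in 100 mM sodium acetate pH 5.5, 5 mM DTT, 0.001% Triton X-100, preincubated 5 min at room temperature with test compound in DMSO. Reaction started with Z-Phe-Arg-AMC (10 μM). AMC release was followed as the rate of fluorescence increase (ex 355, em 460 nm). DMSO-only wells served as uninhibited control. IC50 was obtained by curve fitting.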
Structure (SMILES),MIC50 [2] [µM],effect against the T. cruzi parasite in cell culture [1],further results
"CN1CCN(C(=O)N[C@@H](Cc2ccccc2)C(=O)N[C@H](/C=C/S(=O)(=O)c2ccccc2)CCc2ccccc2)CC1 [Compound K777, reference compound]",–,–,activity against T. cruzi ([1]; 10 μM): cured cell infection
N#Cc1nc(Nc2cccc(Cl)c2)c2ncn(C3CCCC3)c2n1 [Compound 36],100,no effect,activity against T. cruzi ([1]; 10 μM): inactive
"N#Cc1nc(Nc2cc(F)cc(F)c2)nc(NC2CCCC2)n1 [Compound 29, 4-(cyclopentylamino)-6-(3,5-difluorophenylamino)-1,3,5-triazine-2-carbonitrile]",6,–,toxicity against macrophages [3]: toxic
"CCn1cnc2c(Nc3cc(F)cc(F)c3)nc(C#N)nc21 [Compound 32, 6-(3,5-difluorophenylamino)-9-ethyl-9H-purine-2-carbonitrile]",25,no effect,activity against T. cruzi ([1]; 10 μM): inactive
"CCn1cnc2c(Nc3cccc(Cl)c3)nc(C#N)nc21 [Compound 35, 6-(3-chlorophenylamino)-9-ethyl-9H-purine-2-carbonitrile]",25,no effect,activity against T. cruzi ([1]; 10 μM): inactive
N#Cc1nc(NCC(F)F)nc(Nc2cc(F)cc(F)c2)n1 [Compound 31],6,–,–
N#Cc1nc(Nc2ccc(Br)cc2)nc(NC2CCCC2)n1 [Compound 26],> 100,–,–
N#Cc1nc(Nc2cccc(-c3ccccc3)c2)nc(NC2CCCC2)n1 [Compound 27],25,–,activity against T. cruzi ([1]; 5 μM): inactive
N#Cc1nc(Nc2cc(Cl)cc(Cl)c2)nc(NC2CCCC2)n1 [Compound 30],25,–,activity against T. cruzi ([1]; 5 μM): inactive
CCOc1nc(C#N)nc(N2CCCCC2)n1 [Compound 3],> 100,–,IC50 values (in words) [4]: mid-nanomolar; trypanocidal activity against T. brucei [2]: no trypanocidal activity
N#Cc1nc(N)nc(N(c2ccccc2)c2ccccc2)n1 [Compound 4],> 100,–,IC50 values (in words) [4]: mid-nanomolar; trypanocidal activity against T. brucei [2]: no trypanocidal activity

# The next lines start with results.
MIC50 [2] [µM],Structure (SMILES),effect against the T. cruzi parasite in cell culture [1],further results
6,N#Cc1nc(Nc2cccc(Cl)c2)nc(NC2CCCC2)n1 [Compound 22],no effect,activity against T. cruzi ([1]; 5 μM): inactive
6,N#Cc1nc(Nc2cccc(Br)c2)nc(NC2CCCC2)n1 [Compound 23],no effect,toxicity against macrophages [3]: toxic
> 100,N#Cc1nc(Nc2ccc(F)cc2)nc(NC2CCCC2)n1 [Compound 24],–,–
25,Cc1cccc(Nc2nc(C#N)nc(NC3CCCC3)n2)c1 [Compound 25],no effect,activity against T. cruzi ([1]; 5 μM): inactive
25,N#Cc1nc(Nc2cccc(C(F)(F)F)c2)nc(NC2CCCC2)n1 [Compound 28],–,activity against T. cruzi ([1]; 5 μM): inactive
100,N#Cc1nc(Nc2cccc(F)c2)nc(NC2CCCC2)n1 [Compound 21],–,–
100,N#Cc1nc(Nc2cccc([N+](=O)[O-])c2)nc(NC2CCCC2)n1 [Compound 20],–,–
